Assay [1] addresses Sodium-dependent dopamine transporter (Rattus norvegicus, UniProt P23977). The assay is described as follows: Displacement of [125I]RTI55 from DAT in Sprague-dawley rat striatum by liquid scintillation spectrophotometry. A digest of the protocol: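 Membranes from tissue homogenized in 10 vol of 0.32 M sucrose/10 mM sodium phosphate buffer, pH 7.4, and spun three times at 48,000g for 10 min. Cold-Tris filtration used BSA-presoaked GF/B filters, with WF-23 defining non-specific binding.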

For assay [2], the target named is Sodium-dependent serotonin transporter (Rattus norvegicus, UniProt P31652). The assay is described as follows: Displacement of [3H]citalopram from SERT in Sprague-dawley rat frontal cortex by liquid scintillation spectrophotometry. In kind it is tissue-based.
The target in the next assay is Transporter (Rattus norvegicus, UniProt Q63380). The assay is described as follows: Displacement of [3H]nisoxetine from Sprague-dawley rat NET by liquid scintillation spectrophotometry.

Experimental findings from ChEMBL document CHEMBL1139307, “1-Naphthyl and 4-indolyl arylalkylamines as selective monoamine reuptake inhibitors” (Bioorg Med Chem Lett, 2009) are described below.

Structures are written as SMILES.

Sequence of Sodium-dependent dopamine transporter (P23977 whole entry): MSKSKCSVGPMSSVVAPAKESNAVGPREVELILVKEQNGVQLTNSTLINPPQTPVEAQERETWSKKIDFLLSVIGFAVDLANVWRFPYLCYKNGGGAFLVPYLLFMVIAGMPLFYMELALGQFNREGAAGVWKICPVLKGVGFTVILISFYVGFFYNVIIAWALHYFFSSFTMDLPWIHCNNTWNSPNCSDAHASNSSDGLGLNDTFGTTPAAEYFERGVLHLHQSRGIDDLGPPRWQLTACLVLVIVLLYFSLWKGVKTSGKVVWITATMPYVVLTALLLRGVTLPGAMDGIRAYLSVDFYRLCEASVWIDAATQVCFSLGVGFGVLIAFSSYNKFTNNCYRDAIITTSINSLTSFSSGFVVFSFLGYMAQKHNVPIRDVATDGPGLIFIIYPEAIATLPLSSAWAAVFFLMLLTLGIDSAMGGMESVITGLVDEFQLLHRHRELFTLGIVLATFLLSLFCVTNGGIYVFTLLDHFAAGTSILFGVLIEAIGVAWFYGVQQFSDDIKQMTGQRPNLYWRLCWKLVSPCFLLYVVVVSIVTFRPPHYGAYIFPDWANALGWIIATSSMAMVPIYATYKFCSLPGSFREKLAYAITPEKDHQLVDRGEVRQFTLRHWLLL
Sequence of Sodium-dependent serotonin transporter (P31652 whole entry): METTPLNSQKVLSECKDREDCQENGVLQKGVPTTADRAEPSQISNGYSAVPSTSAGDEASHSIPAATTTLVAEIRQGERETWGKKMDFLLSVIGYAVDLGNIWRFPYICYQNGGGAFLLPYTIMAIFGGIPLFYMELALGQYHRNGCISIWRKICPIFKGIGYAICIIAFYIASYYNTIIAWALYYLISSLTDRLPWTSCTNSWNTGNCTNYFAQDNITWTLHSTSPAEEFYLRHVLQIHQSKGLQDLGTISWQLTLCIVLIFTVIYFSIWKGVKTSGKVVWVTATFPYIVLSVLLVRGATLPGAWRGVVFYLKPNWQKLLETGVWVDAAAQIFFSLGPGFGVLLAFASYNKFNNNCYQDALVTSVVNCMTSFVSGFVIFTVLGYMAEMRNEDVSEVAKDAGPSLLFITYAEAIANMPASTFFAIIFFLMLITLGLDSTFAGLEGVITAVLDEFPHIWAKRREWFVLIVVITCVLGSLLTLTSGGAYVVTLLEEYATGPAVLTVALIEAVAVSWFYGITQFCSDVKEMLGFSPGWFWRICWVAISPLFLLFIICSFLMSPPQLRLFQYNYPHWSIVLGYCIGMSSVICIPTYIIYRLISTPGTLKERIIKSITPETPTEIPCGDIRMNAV
Sequence of Transporter (Q63380 whole entry): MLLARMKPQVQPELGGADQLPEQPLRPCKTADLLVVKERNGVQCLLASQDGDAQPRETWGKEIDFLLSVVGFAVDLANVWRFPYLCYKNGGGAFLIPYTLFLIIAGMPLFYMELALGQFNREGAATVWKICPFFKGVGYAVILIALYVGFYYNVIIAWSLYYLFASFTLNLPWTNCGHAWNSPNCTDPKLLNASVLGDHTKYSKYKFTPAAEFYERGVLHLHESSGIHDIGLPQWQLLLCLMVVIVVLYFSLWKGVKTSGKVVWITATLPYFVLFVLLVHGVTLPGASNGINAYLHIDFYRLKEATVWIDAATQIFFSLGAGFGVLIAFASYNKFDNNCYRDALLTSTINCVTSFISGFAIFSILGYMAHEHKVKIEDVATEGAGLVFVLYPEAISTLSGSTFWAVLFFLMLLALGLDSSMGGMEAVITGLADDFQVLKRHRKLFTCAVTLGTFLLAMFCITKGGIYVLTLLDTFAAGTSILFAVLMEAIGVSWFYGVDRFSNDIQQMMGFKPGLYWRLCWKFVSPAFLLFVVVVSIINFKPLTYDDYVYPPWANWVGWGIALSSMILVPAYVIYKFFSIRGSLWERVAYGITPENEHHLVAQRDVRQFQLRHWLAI

The molecule `CNCCC[C@@H](c1ccc(Cl)c(Cl)c1)c1cccc2ccccc12` came in with an IC50 in assay [1] of 209 nM. Besides, the Ki in assay [2] is 49.9 nM; on Transporter it was above 10000 nM.

With `CNCC[C@@H](c1ccc(Cl)c(Cl)c1)c1cccc2[nH]ccc12`, the IC50 in assay [1] is 14.9 nM. In addition, the Ki in assay [2] was 3.63 nM; on Transporter it was 35.4 nM.

In turn, `CNCCC[C@H](c1cccs1)c1cccc2ccccc12` registered an IC50 in assay [1] of 466 nM. The inhibition constant (Ki) worked out at 39.7 nM in assay [2] and 7.9 nM at Transporter.

Turning to `CNCC[C@H](c1ccc(Cl)c(Cl)c1)c1cccc2ccccc12`, the IC50 in assay [1] turned out to be 9.7 nM. For the same molecule, the Ki in assay [2] worked out at 5.3 nM; at Transporter it was 1640 nM.

The molecule `CNCCC[C@@H](c1cccs1)c1cccc2[nH]ccc12` registered an IC50 in assay [1] of 957 nM. In addition, the Ki in assay [2] is 271 nM; at Transporter it was 79.7 nM.

Molecule `CNCC[C@@H](c1cccs1)c1cccc2ccccc12` gave an IC50 in assay [1] of 230 nM. Further, the inhibitory constant (Ki) in assay [2] came to 12.1 nM; at Transporter, 139 nM.

Turning to `CNCC[C@@H](c1ccc(Cl)c(Cl)c1)c1cccc2ccccc12`, in assay [1], the IC50 was found to be 35.8 nM. Moreover, the Ki in assay [2] was determined as 86 nM; on Transporter, 1630 nM.

In assay [1], `CNCCC[C@H](c1ccc(Cl)c(Cl)c1)c1cccc2ccccc12` returned an IC50 of 61.2 nM. Further, the results for the Ki (in assay [2]; on Transporter) were 4.1 nM and 2480 nM, respectively.

`CNCCC[C@H](c1cccs1)c1cccc2[nH]ccc12`: in assay [1], the IC50 amounted to 318 nM. For the same molecule, the Ki stood at 72.9 nM in assay [2] and 9 nM on Transporter.

`CNCCC[C@@H](c1ccc(Cl)c(Cl)c1)c1cccc2[nH]ccc12` yielded an IC50 in assay [1] of 14.3 nM. Further, the values for the inhibitory constant (Ki) (in assay [2]; on Transporter) were 2.72 nM and 360 nM, respectively.

For `CNCC[C@H](c1ccc(Cl)c(Cl)c1)c1cccc2[nH]ccc12`, the IC50 in assay [1] was 7.21 nM. The Ki in assay [2] was determined as 1.68 nM; on Transporter, 95 nM.

With `CNCC[C@@H](c1cccs1)c1cccc2[nH]ccc12`, the results for the Ki (in assay [2]; on Transporter) were 166 nM and 102 nM, respectively.

As to `CNCC[C@H](c1cccs1)c1cccc2ccccc12`, the IC50 in assay [1] came out at 309 nM. For the same molecule, the inhibition constant Ki in assay [2] came out at 30.2 nM; on Transporter it was 52.1 nM.

In turn, `CNCCC[C@H](c1ccc(Cl)c(Cl)c1)c1cccc2[nH]ccc12` registered a half-inhibitory concentration (IC50) in assay [1] of 3.8 nM. In addition, the Ki was 0.82 nM in assay [2] and 4840 nM on Transporter.

Consider `CNCC[C@H](c1cccs1)c1cccc2[nH]ccc12`, for which the figures for the Ki (in assay [2]; at Transporter) were 31.9 nM and 13.8 nM, respectively.

In turn, `CNCCC[C@@H](c1cccs1)c1cccc2ccccc12` displayed an IC50 in assay [1] of 405 nM. Moreover, the values for the Ki (in assay [2]; on Transporter) were 9.5 nM and 109 nM, respectively.
